≈ marks a conversion by molar mass, not a printed value.
Legend:
[1] = system: Mycobacterium tuberculosis H37Rv; assay: Inhibition of ATP synthase in Mycobacterium tuberculosis H37Rv assessed as reduction in bacterial growth incubated for 7 days by microplate alamar blue assay; conditions: time 7.0 day
How it was run: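 Microplate alamar blue assay. Strains grown to late log phase in 7H9 broth with 0.2% glycerol, 0.05% Tween 80 and 10% ADC, then washed, filtered (8 µm) and frozen. Twofold compound dilutions with 2×10^5 CFU per well at 37 °C. On day 7, Tween 80 and alamar blue added; after 16–24 h, fluorescence read at 530/590 nm. MIC is the lowest concentration giving ≥90% fluorescence reduction versus bacterium-only controls.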

[2] = target: Voltage-gated inwardly rectifying potassium channel KCNH2 (Homo sapiens, UniProt Q12809); assay: Inhibition of human ERG stably expressed in HEK293 cells by whole-cell manual patch clamp method; assay type: cell-based
Sequence of Voltage-gated inwardly rectifying potassium channel KCNH2 (Q12809 whole entry): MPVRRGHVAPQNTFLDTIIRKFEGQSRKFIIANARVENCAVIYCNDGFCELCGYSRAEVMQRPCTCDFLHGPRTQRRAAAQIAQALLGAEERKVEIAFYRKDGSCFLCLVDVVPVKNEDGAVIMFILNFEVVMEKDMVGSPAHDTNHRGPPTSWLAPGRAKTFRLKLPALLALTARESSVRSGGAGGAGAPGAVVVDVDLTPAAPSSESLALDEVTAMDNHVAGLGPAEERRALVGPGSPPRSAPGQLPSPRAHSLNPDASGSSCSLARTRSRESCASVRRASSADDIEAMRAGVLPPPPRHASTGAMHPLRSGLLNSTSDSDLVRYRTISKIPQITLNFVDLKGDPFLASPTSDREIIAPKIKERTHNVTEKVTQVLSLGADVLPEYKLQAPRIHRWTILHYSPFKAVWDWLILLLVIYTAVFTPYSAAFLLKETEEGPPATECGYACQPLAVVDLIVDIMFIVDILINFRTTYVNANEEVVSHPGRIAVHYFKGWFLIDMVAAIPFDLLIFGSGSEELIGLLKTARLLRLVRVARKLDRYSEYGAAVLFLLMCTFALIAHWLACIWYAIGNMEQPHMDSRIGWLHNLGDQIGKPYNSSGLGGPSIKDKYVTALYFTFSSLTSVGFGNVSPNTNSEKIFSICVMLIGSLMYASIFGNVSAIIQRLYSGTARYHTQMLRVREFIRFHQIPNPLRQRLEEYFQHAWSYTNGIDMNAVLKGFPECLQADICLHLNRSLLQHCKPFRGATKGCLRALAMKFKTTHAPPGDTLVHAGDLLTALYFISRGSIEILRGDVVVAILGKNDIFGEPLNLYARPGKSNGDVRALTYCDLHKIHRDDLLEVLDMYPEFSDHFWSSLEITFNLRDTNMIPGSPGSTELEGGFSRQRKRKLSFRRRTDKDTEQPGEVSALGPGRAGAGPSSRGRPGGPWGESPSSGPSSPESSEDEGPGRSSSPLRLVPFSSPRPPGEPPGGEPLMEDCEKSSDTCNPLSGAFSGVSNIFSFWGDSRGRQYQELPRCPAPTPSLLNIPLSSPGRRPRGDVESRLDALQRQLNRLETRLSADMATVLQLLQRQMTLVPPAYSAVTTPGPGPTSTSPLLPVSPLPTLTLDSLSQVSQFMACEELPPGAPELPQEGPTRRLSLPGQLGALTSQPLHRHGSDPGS

Vero = assay: Cytotoxicity against African green monkey Vero cells assessed as reduction in cell viability measured after 48 hrs by MTT assay; assay type: cell-based; conditions: Chlorocebus sabaeus
How it was run: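 Vero cells grown in RPMI1640 with 10% FBS at 37 °C, 5% CO2, seeded at 4×10^5 cells/mL. Threefold dilutions from 64 to 0.26 µg/mL final, incubated 48 h at 37 °C. Monolayers washed with HBSS, then MTT added for 4 h. Absorbance read at 492 nm.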

[3] = Intrinsic clearance in human hepatocytes at 1 uM measured after 30 mins by LC-MS/MS analysis; assay type: ADME, cell-based, Hepatocyte; conditions: 0.5 h
How it was run: (§1)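 Pooled male CD-1 mouse or pooled human hepatocytes, pre-incubated 20 min at 37 °C in CO2. Compound at 1 µM final with 1 million cells/mL. Samples taken at 0 and 30 min, quenched and centrifuged 15 min at 4 °C. Parent compound remaining measured by LC-MS/MS.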

[4] = Intrinsic clearance in CD-1 mouse hepatocytes at 1 uM measured after 30 mins by LC-MS/MS analysis; assay type: ADME, cell-based, Hepatocyte; conditions: 0.5 h; how it was run: as §1
[5] = Half life in human hepatocytes at 1 uM measured after 30 mins by LC-MS/MS analysis; assay type: ADME, cell-based, Hepatocyte; how it was run: as §1
[6] = Half life in CD-1 mouse hepatocytes at 1 uM measured after 30 mins by LC-MS/MS analysis; assay type: ADME, cell-based, Hepatocyte; how it was run: as §1

SMILES | MIC=>90 [1] | IC50 (Vero) | further results
O=C1NC(=O)C(c2ccc(N3CCOCC3)cc2)=C1NCc1ccccn1 | > 32 µg/mL | – | –
O=c1c(NCc2ccccn2)c(Nc2ccc3scnc3c2)c1=O | 0.963 µg/mL (≈ 2.86 µM) | > 64 µg/mL | IC50 [2]: > 10 µM
COc1ccc(Nc2c(NCc3ccccn3)c(=O)c2=O)cc1 | 3.42 µg/mL (≈ 11 µM) | – | –
O=C1NC(=O)C(c2ccc(N3CCOCC3)cc2)=C1NCc1ccncc1 | > 32 µg/mL | – | –
O=c1c(NCc2ccccn2)c(-c2ccc(N3CCOCC3)cc2)c1=O | 0.12 µg/mL (≈ 0.343 µM) | > 64 µg/mL | intrinsic clearance [3]: 21.9 µL/min; intrinsic clearance [4]: 40.6 µL/min; half-life at 1 µM [5]: 31.7 min; half-life at 1 µM [6]: 17.1 min; IC50 [2]: > 30 µM
O=C1COCCN1c1ccc(Nc2c(NCc3ccccn3)c(=O)c2=O)cc1 | 7.75 µg/mL (≈ 20.5 µM) | – | –
O=C1CCc2ccc(Nc3c(NCc4ccccn4)c(=O)c3=O)cc21 | 1.83 µg/mL (≈ 5.5 µM) | > 64 µg/mL | –
O=c1c(NCc2ccccn2)c(Nc2ccc(N3CCSCC3)c(C(F)(F)F)c2)c1=O | 9.4 µg/mL (≈ 21 µM) | – | –
O=c1c(NCc2ccccn2)c(Nc2ccc3[nH]ccc3c2)c1=O | > 32 µg/mL | – | –
NNC(=O)c1ccncc1 | 0.019 µg/mL (≈ 0.139 µM) | – | –
O=C1OCC(NCc2ccccn2)=C1c1ccc(N2CCOCC2)cc1 | > 32 µg/mL | – | –
O=c1c(NCc2ccccn2)c(Nc2ccc(N3CCCOCC3)cc2)c1=O | 6.65 µg/mL (≈ 17.6 µM) | – | –
O=c1c(NCc2ccccn2)c(Nc2ccc3c(c2)OCCO3)c1=O | 1.89 µg/mL (≈ 5.59 µM) | > 64 µg/mL | –
O=c1c(NCc2ccccn2)c(Nc2ccc(N3CCOCC3)cn2)c1=O | > 32 µg/mL | – | –
O=c1c(NCc2ccccn2)c(Nc2ccc3ncsc3c2)c1=O | 1.91 µg/mL (≈ 5.68 µM) | > 64 µg/mL | –
O=c1c(NCc2ccccn2)c(Nc2ccc(N3CCCCC3)cc2)c1=O | 3.76 µg/mL (≈ 10.4 µM) | – | –
O=c1c(NCc2ccccn2)c(Nc2ccc3c(c2)OCCCO3)c1=O | 2.22 µg/mL (≈ 6.32 µM) | > 64 µg/mL | –
COc1ccccc1Nc1c(NCc2ccccn2)c(=O)c1=O | > 32 µg/mL | – | –
CN(C)c1ccc(Nc2c(NCc3ccccn3)c(=O)c2=O)cc1 | 2 µg/mL (≈ 6.19 µM) | – | –
O=C1OCC(c2ccc(N3CCOCC3)cc2)=C1NCc1ccccn1 | > 32 µg/mL | – | –
COc1cc(Nc2c(NCc3ccccn3)c(=O)c2=O)ccc1N1CCSCC1 | > 32 µg/mL | – | –
N#Cc1cc(Nc2c(NCc3ccccn3)c(=O)c2=O)ccc1N1CCSCC1 | 1.23 µg/mL (≈ 3.04 µM) | > 64 µg/mL | –
CO[C@H]1/C=C/O[C@@]2(C)Oc3c(C)c(O)c4c(O)c(c(/C=N/N5CCN(C)CC5)c(O)c4c3C2=O)NC(=O)/C(C)=C\C=C\[C@H](C)[C@H](O)[C@@H](C)[C@@H](O)[C@@H](C)[C@H](OC(C)=O)[C@@H]1C | 0.015 µg/mL (≈ 0.0182 µM) | – | –

Reference: ChEMBL document CHEMBL4765447, “Design, synthesis and biological evaluation of diamino substituted cyclobut-3-ene-1,2-dione derivatives for the treatment of drug-resistant tuberculosis” (Eur J Med Chem, 2020)
